In ChEMBL document CHEMBL1132618, “Cytotoxicity of (2,2':6',2''-terpyridine)platinum(II) complexes to Leishmania donovani, Trypanosoma cruzi, and Trypanosoma brucei” (J Med Chem, 1999) one finds inhibition and ED50 data, which are given here for one substance.

The subject of experiment [1] is Leishmania donovani. Description: Antiparasitic activity against Leishmania donovani for % inhibition at 10 uM concentration T/100 means the compound was toxic to macrophages but more toxic to parasites that is none present, 100% inhibition. Format: functional, organism-based. A digest of the protocol: (§1)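 L. donovani MHOM/ET/67/L82 amastigotes from golden hamster spleen infect CD1 mouse peritoneal macrophages at 10:1 in RPMI 1640 + 10% hiFCS, 37 °C, 5% CO2. Compound exposure is a 3-fold dilution series from 30 μM, quadruplicate cultures, 5 days, with medium + drug replaced once. Cells are methanol-fixed and Giemsa-stained, and the proportion of infected cells is compared with untreated cultures. ED50 is derived by linear regression.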

In experiment [2] the test system is Trypanosoma brucei. The experiment in a line: Antiparasitic activity against Trypanosoma brucei, percentage inhibition at 30 uM concentration. Format: functional, organism-based. The essentials:
(§2)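 T. brucei S427 bloodstream trypomastigotes are grown in HMI-18 + 20% hiFCS at 37 °C, 5% CO2. Compound exposure is a 3-fold dilution series from 30 μM, triplicate cultures, 72 h. Read-out is an MTT-based cytotoxicity assay, or Coulter counting of cells/mL in the dose-range screen. ED50 is derived by linear regression of dose-response.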

Experiment [3] has as its system Trypanosoma brucei. Description: Antiparasitic activity against Trypanosoma brucei, percentage inhibition at 10 uM concentration. Format: functional, organism-based. A digest of the protocol: as §2
The subject of experiment [4] is Trypanosoma brucei. Description: Compound was tested for antiparasitic activity caused against Trypanosoma brucei for percentage inhibition at 1 uM concentration. Format: functional, organism-based. The essentials: as §2
For experiment [5], the system named is Trypanosoma brucei. Description: Antiparasitic activity caused against Trypanosoma brucei for percentage inhibition at 3 uM concentration. Format: functional, organism-based. A digest of the protocol:
as §2

Experiment [6] deals with Leishmania donovani. The experiment in a line: Compound was tested for antiparasitic activity caused against Leishmania donovani for percentage inhibition at 3 uM concentration. Format: functional, organism-based. The essentials:
as §1

Experiment [7] has as its system Trypanosoma cruzi. Description: Compound was tested for antiparasitic activity caused against Trypanosoma cruzi for effective dose for 50% activity.
For experiment [8], the system named is Trypanosoma cruzi. Description: Antiparasitic activity against Trypanosoma cruzi for % inhibition at 3 uM concentration T/+ means the compound was toxic to macrophages but parasites still present. Format: functional, organism-based. A digest of the protocol: (§3)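 T. cruzi Y strain (MHOM/BR/00/Y) trypomastigotes from MDCK cells infect CD1 mouse peritoneal macrophages at 5:1 in RPMI 1640 + 10% hiFCS, 37 °C, 5% CO2. Compound exposure is a 3-fold dilution series from 30 μM, quadruplicate, 3 days. Read-out is the proportion of infected cells after methanol fixation and Giemsa staining, versus untreated cultures. ED50 is derived by linear regression.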

For experiment [9], the system named is Trypanosoma cruzi. The experiment in a line: Antiparasitic activity against Trypanosoma cruzi for % inhibition at 30 uM concentration T/+ means the compound was toxic to macrophages but parasites still present. Format: functional, organism-based. The essentials:
as §3

Experiment [10] concerns Leishmania donovani. Description: Antiparasitic activity against Leishmania donovani for % inhibition at 30 uM concentration T/100 means the compound was toxic to macrophages but more toxic to parasites that is none present, 100% inhibition. Format: functional, organism-based. A digest of the protocol: as §1
For experiment [11], the system named is Trypanosoma cruzi. Description: Antiparasitic activity against Trypanosoma cruzi for % inhibition at 10 uM concentration T/+ means the compound was toxic to macrophages but parasites still present. Format: functional, organism-based. The essentials:
as §3

The inhibition is the relative decrease from the control value, in per cent. For the substance “(2,2':6',2''-terpyridine)platinum (II) complex”, the inhibition result was “Total inhibition” in the experiment on Leishmania donovani [1]; 100% in the experiment with Trypanosoma brucei [2]; 100% in the experiment with Trypanosoma brucei [3]; 100% in the experiment with Trypanosoma brucei [4]; 100% in the experiment with Trypanosoma brucei [5]; 99.8% with Leishmania donovani [6]. Further, the inhibition entry was “toxic to macrophages but parasites still present” in the experiment on Trypanosoma cruzi [8], “toxic to macrophages but parasites still present” with Trypanosoma cruzi [9], “Total inhibition” in the experiment with Leishmania donovani [10] and “toxic to macrophages but parasites still present” with Trypanosoma cruzi [11]. The same substance had an ED50 with Trypanosoma cruzi [7] of 4 µM.
